Among the data in ChEMBL document CHEMBL1144450 (J Med Chem, 2005) are Activity, ED50 and IC50 values, retold here.

For orientation: pIC50 means the IC50 on a negative log10 scale, so that one unit is a factor of ten.

Assay [1] can be described thus: Percentage of nitric oxide released by the compound when incubated in phosphate buffer solution at pH 7.4, 37 degree C for 1.5 h. The assay is classed as functional. A digest of the protocol:
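The compound was incubated in PBS at pH 7.4 and 37 °C for 1.5 h. Nitric oxide was quantified as nitrite by the Griess reaction. Release is expressed as percent of a theoretical maximum of 2 mol NO per mol compound, SEM, n = 3.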

Assay [2] is described as follows: Percentage of nitric oxide released upon incubation in the presence of guinea pig serum in PBS pH 7.4, 37 degree C for 1.5 h. Also on record: concentration or dose not given beside the values. The assay is classed as functional. Put shortly: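 Test compound (2.0 × 10-4 mmol) was incubated with 260 µL guinea pig serum in PBS at pH 7.4, 37 °C, for 1.5 h. Nitrite was determined by the Griess reaction. Release is given as percent of a theoretical maximum of 2 mol NO per mol compound, SEM, n = 3.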

The test system of assay [3] is Rattus norvegicus. As to the kind of experiment: In vivo antiinflammatory activity after 3 hr of oral administration was determined using rat carrageenan induced paw edema model. Format: functional. As to conditions: read-out: ID50 (the source's name). A digest of the protocol:
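Carrageenan-induced foot paw edema in rats, with the test compound and reference drugs given orally. Activity is expressed as ID50 in mg/kg.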
(In general: Carrageenan injected into the paw causes an acute inflammation.)

A short description of assay [4]: Percentage of nitric oxide released by the compound when incubated in the presence of pig liver esterase in phosphate buffer solution at pH 7.4, 37 degree C for 1.5 h. The assay is classed as functional. Put shortly: (§1)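 Pig liver esterase was added at 2 equiv (1 mol compound : 2 mol esterase) in PBS at pH 7.4, 37 °C, 1.5 h. Nitrite from NO was measured by the Griess reaction. Release is given as percent of a theoretical 2 mol NO per mol compound, SEM, n = 3.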

Assay [5] has as its target T1, Prostaglandin G/H synthase 1 (Ovis aries, UniProt P05979).
T1 sequence (P05979 whole entry): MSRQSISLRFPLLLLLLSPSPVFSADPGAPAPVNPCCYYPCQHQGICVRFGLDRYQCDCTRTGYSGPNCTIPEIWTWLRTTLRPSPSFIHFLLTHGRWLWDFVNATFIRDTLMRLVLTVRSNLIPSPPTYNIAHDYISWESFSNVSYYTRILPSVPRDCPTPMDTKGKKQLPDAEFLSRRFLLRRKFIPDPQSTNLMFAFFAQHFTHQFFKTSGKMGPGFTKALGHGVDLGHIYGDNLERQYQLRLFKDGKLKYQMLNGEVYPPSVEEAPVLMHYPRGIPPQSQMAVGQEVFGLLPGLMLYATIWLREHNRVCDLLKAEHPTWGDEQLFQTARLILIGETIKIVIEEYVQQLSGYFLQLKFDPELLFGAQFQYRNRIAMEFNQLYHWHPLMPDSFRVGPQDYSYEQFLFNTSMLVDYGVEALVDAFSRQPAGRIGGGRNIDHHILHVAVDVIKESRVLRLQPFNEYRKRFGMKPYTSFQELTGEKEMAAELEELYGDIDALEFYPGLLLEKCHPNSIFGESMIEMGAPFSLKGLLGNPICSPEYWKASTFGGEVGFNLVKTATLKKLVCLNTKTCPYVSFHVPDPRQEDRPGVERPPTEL
As to the kind of experiment: In vitro inhibitory concentration against COX-1 enzyme.

Assay [6] can be described thus: Percentage of nitric oxide released upon incubation in the presence of pig liver esterase in phosphate buffer solution at pH 7.4, 37 degree C for 1.5 h. The assay is classed as functional. A digest of the protocol: as §1

The structures appear in SMILES notation. pIC50: −log10 of the molar value.

Consider `CN(C)/[N+]([O-])=N/O`, for which the Activity in assay [1] was 95.2%.

Regarding `CC(=O)Oc1ccccc1C(=O)OCO/N=[N+](\[O-])N1CCCC1`, the Activity in assay [2] came out at 88.9%; in assay [4], 18.5%; in assay [1], 14.8%. In addition, in assay [3], the ED50 is 182 mg/kg. In assay [5], this compound showed a pIC50 of less than 4.00.

As for `COc1ccc2c(c1)c(CC(=O)OCO/N=[N+](\[O-])N(C)C)c(C)n2C(=O)c1ccc(Cl)cc1`, the Activity in assay [2] turned out to be 86.3%; in assay [6], 16.9%; in assay [1] it was 14.3%. In addition, the ED50 in assay [3] was determined as 5.9 mg/kg. In assay [5], this compound had a pIC50 of less than 4.00.

With `CC(C)Cc1ccc(C(C)C(=O)OCO/N=[N+](\[O-])N2CCCC2)cc1` (centres undefined), the Activity in assay [2] was determined as 89.2%; in assay [6] it was 16.3%; in assay [1], 14.9%. In assay [3], the ED50 was 66.8 mg/kg. Besides, the pIC50 in assay [5] was less than 4.00.

As to `[O-]/[N+](=N\O)N1CCCC1`, the Activity in assay [1] was 94%.

Regarding `COc1ccc2c(c1)c(CC(=O)OCO/N=[N+](\[O-])N1CCCC1)c(C)n2C(=O)c1ccc(Cl)cc1`, the Activity in assay [2] is 89.1%; in assay [6] it was 16.3%; in assay [1], 15.1%. In addition, in assay [3], the ED50 stood at 10.7 mg/kg. The pIC50 in assay [5] was less than 4.00.

Take `COc1ccc2c(c1)c(CC(=O)O)c(C)n2C(=O)c1ccc(Cl)cc1` [INDOMETHACIN]: the ED50 in assay [3] was 4.2 mg/kg.

On to `CC(=O)Oc1ccccc1C(=O)OCO/N=[N+](\[O-])N(C)C`, for which the Activity in assay [2] came to 81.6%; in assay [6], 19.1%; in assay [1], 15.4%. Also, the ED50 in assay [3] came out at 151 mg/kg. In assay [5], this compound had a pIC50 of less than 4.00.

For `CC(C)Cc1ccc(C(C)C(=O)OCO/N=[N+](\[O-])N(C)C)cc1` (centres undefined), the Activity in assay [2] is 93.6%; in assay [6], 17.3%; in assay [1] it was 16.1%. Moreover, in assay [3], the ED50 came out at 62.3 mg/kg. In assay [5], the pIC50 is less than 4.00.

Regarding `CC(C)Cc1ccc(C(C)C(=O)O)cc1` (centres undefined) [IBUPROFEN], in assay [3], the ED50 was found to be 67.4 mg/kg.
